Measured values as given in ChEMBL document CHEMBL3864129, “Polybrominated Diphenyl Ethers: Structure Determination and Trends in Antibacterial Activity” (J Nat Prod, 2016).
≈ marks a conversion by molar mass, not a printed value.

Legend:
[1] = system: Escherichia coli; assay: Antimicrobial activity against Escherichia coli ATCC 25922 by CLSI M07-A9 method; type: functional
Method in brief: (§1)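 Laboratory strains tested following CLSI guidelines. Each compound was run in duplicate in at least two independent experiments, and the MIC was recorded.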

[2] = system: Pseudomonas aeruginosa; assay: Antimicrobial activity against Pseudomonas aeruginosa ATCC 27853 by CLSI M07-A9 method; type: functional; method in brief: as §1
[3] = system: Staphylococcus aureus; assay: Antimicrobial activity against Staphylococcus aureus ATCC 29213 by CLSI M07-A9 method; type: functional; method in brief: as §1
[4] = system: Enterococcus faecium; assay: Antimicrobial activity against Enterococcus […] ATCC 29212 by CLSI M07-A9 method; type: functional; method in brief: as §1
[5] = Cytotoxicity against African green monkey BSC1 cells assessed as decrease in cell viability after 24 hrs by MTT assay; type: toxicity, cell-based, Chlorocebus aethiops, BSC-1; details: for IC50: bsc-1; for IC50 at 24 h: African green monkey (Chlorocebus aethiops), BSC1 cells
[6] = system: Staphylococcus aureus; assay: Antimicrobial activity against Staphylococcus aureus ATCC 43300 by CLSI M07-A9 method; type: functional; method in brief: as §1
[7] = Cytotoxicity against human HCT116 cells assessed as decrease in cell viability after 24 hrs by MTT assay; type: toxicity, cell-based, HCT-116
[8] = system: Enterococcus faecium; assay: Antimicrobial activity against Enterococcus […] ATCC 51299 by CLSI M07-A9 method; type: functional; method in brief: as §1
[9] = system: Candida albicans; assay: Antimicrobial activity against Candida albicans ATCC 28517 by CLSI M07-A9 method; type: functional; method in brief: as §1

Row | Molecule | MIC [1] [µg/mL] | MIC [2] [µg/mL] | MIC [3] [µg/mL] | MIC [4] [µg/mL] | IC50 [5] [µg/mL] | MIC [6] [µg/mL] | MNTC at 24 h [7] [µg/mL] | MIC [8] [µg/mL] | MIC [9] [µg/mL] | IC50 at 24 h [5] [µg/mL] | Activity [1]
1 | COc1c(Br)c(Br)c(O)c(Oc2cc(Br)cc(Br)c2O)c1Br | > 50 | > 50 | 0.78 (≈ 1.24 µM) | 3.1 (≈ 4.95 µM) | > 50 | 0.39 (≈ 0.622 µM) | 50 | 1.56 (≈ 2.49 µM) | > 50 |  | 
2 | Oc1cc(Br)cc(Br)c1O | > 100 | > 50 | 100 (≈ 373 µM) | 12.5 (≈ 46.7 µM) | > 50 | > 50 | 50 | 25 (≈ 93.3 µM) | > 50 |  | 
3 | COc1c(Br)cc(Br)cc1Oc1c(Br)cc(Br)c(Br)c1OC | > 50 | > 50 | > 50 |  | > 50 | > 50 | 50 |  | > 50 |  | 
4 | Cc1onc(-c2ccccc2)c1C(=O)N[C@@H]1C(=O)N2[C@@H]1SC(C)(C)[C@@H]2C(=O)O [OXACILLIN] |  |  | 0.13 (≈ 0.324 µM) |  |  | > 32 |  | 32 (≈ 79.7 µM) |  |  | 
5 | Oc1cc(Br)cc(Br)c1Oc1ccc(Br)cc1Br | 3.1 (≈ 6.18 µM) | > 50 | 0.042 (≈ 0.0837 µM) | 1.2 (≈ 2.39 µM) | 7 (≈ 13.9 µM) | 0.08 (≈ 0.159 µM) |  | 1.2 (≈ 2.39 µM) | > 50 |  | 
6 | Oc1cc(Br)cc(Br)c1Oc1cc(Br)cc(Br)c1O |  | > 50 | 1.6 (≈ 3.09 µM) | 3.1 (≈ 5.99 µM) | > 50 | 1.25 (≈ 2.41 µM) | 50 | 1.6 (≈ 3.09 µM) | > 50 |  | 
7 | Oc1c(Br)cc(Br)cc1Oc1c(Br)cc(Br)c(Br)c1O |  | > 50 | 0.78 (≈ 1.31 µM) | 1.6 (≈ 2.68 µM) | > 50 | 0.16 (≈ 0.268 µM) | 50 | 0.78 (≈ 1.31 µM) | > 50 |  | 
8 | COc1cc(Br)c(Br)c(Br)c1Oc1cc(Br)cc(Br)c1OC | > 50 | > 50 | > 50 | > 50 | > 50 | > 50 | 50 | > 50 | > 50 |  | 
9 | Oc1c(Br)c(Br)c(Br)c(Br)c1Oc1ccc(Br)cc1Br | > 100 |  | 1.6 (≈ 2.43 µM) | 33 (≈ 50 µM) | 29 (≈ 44 µM) | 0.8 (≈ 1.21 µM) |  | 33 (≈ 50 µM) |  |  | 
10 | COc1c(Br)cc(Br)cc1Oc1cc(Br)c(Br)c(Br)c1OC | > 50 | > 50 | > 50 | > 50 |  | > 50 | 50 | > 50 | > 50 | > 50 | 
11 | COc1c(Br)cc(Br)cc1Oc1c(Br)c(Br)cc(Br)c1OC | > 50 | > 50 | > 50 | 50 (≈ 80 µM) |  | > 50 | 50 | > 50 | > 50 | > 50 | 
12 | COc1c(Br)cc(Br)cc1Oc1c(Br)c(OC)c(Br)c(Br)c1OC | > 50 | > 50 | 3.1 (≈ 4.73 µM) | 13 (≈ 19.9 µM) | > 50 | 3.1 (≈ 4.73 µM) | 50 | 13 (≈ 19.9 µM) | > 50 |  | 
13 | Oc1cc(Br)c(Br)c(Br)c1Oc1cc(Br)cc(Br)c1O | 25 (≈ 41.9 µM) |  | 0.31 (≈ 0.52 µM) | 0.39 (≈ 0.654 µM) | > 50 | 0.078 (≈ 0.131 µM) | 50 | 0.39 (≈ 0.654 µM) | > 50 |  | 
14 | Oc1cc(Br)c(Br)cc1Oc1ccc(Br)cc1Br | 12.5 (≈ 24.9 µM) |  | 0.14 (≈ 0.279 µM) | 0.4 (≈ 0.797 µM) | 8.8 (≈ 17.5 µM) | 0.015 (≈ 0.0299 µM) |  | 0.4 (≈ 0.797 µM) |  |  | 
15 | Oc1ccccc1Oc1ccccc1O |  |  | 50 (≈ 247 µM) | > 50 |  | 50 (≈ 247 µM) |  | > 50 |  |  | Non-Toxic
16 | Oc1c(Br)cc(Br)cc1Oc1c(O)c(Br)cc(Br)c1Br | 100 (≈ 168 µM) | > 50 | 1.6 (≈ 2.68 µM) | 3.1 (≈ 5.2 µM) | > 50 | 0.31 (≈ 0.52 µM) | 50 | 3.1 (≈ 5.2 µM) | > 50 |  | 
17 | COc1c(Br)cc(Br)cc1Oc1ccc(Br)cc1Br | > 100 |  | 3.7 (≈ 7.17 µM) | 11 (≈ 21.3 µM) | 35 (≈ 67.9 µM) | 0.4 (≈ 0.775 µM) |  | 11 (≈ 21.3 µM) |  |  | 
18 | C[C@@H]1[C@H](O)[C@@H](C)/C=C/C=C/C=C/C=C/C=C/C=C/C=C/[C@H](O[C@@H]2O[C@H](C)[C@@H](O)[C@H](N)[C@@H]2O)C[C@@H]2O[C@](O)(C[C@@H](O)C[C@@H](O)[C@H](O)CC[C@@H](O)C[C@@H](O)CC(=O)O[C@H]1C)C[C@H](O)[C@H]2C(=O)O [AMPHOTERICIN B] |  |  |  |  |  |  |  |  | < 7.8 |  | 
19 | Oc1c(Br)cc(Br)cc1Oc1cc(Br)c(Br)c(Br)c1O |  |  | 0.31 (≈ 0.52 µM) | 1.6 (≈ 2.68 µM) | > 50 | 0.16 (≈ 0.268 µM) | 50 | 0.78 (≈ 1.31 µM) | > 50 |  | 
20 | GENTAMICIN |  | 1 |  |  |  |  |  |  |  |  | 
21 | Oc1c(Br)cc(Br)cc1Oc1c(O)c(Br)c(Br)c(Br)c1Br |  |  | 0.39 (≈ 0.577 µM) | 0.78 (≈ 1.15 µM) | > 50 | 0.16 (≈ 0.237 µM) | 50 | 0.39 (≈ 0.577 µM) |  |  | 
22 | Oc1c(Br)cc(Br)cc1Oc1ccc(Br)cc1Br | > 100 |  | 0.78 (≈ 1.55 µM) | 0.8 (≈ 1.59 µM) | 32 (≈ 63.8 µM) | 0.19 (≈ 0.379 µM) |  | 0.8 (≈ 1.59 µM) |  |  | 
23 | Oc1c(Oc2ccc(Br)cc2Br)cc(Br)c(Br)c1Br | > 100 |  | 3.7 (≈ 6.37 µM) | 1.2 (≈ 2.07 µM) | 15 (≈ 25.8 µM) | 0.4 (≈ 0.689 µM) |  | 1.2 (≈ 2.07 µM) |  |  | 
